Screens (PubChem)
Most compounds without a hit are left out; they make up all but 4.9% or so of the library.
HSF1 activator: increases HSF-1 driven luciferase reporter signal; NIH3T3-HGL HSF-1 luciferase reporter, MG132, 8 h; 100% = twice DMSO control signal; activation, % at 9 µM; actives 1.7% (n = 300,000); AID 504408;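 active means mean replicate activation of at least 50% with a set share of replicates each reaching 50%; inconclusive means only one of those two conditions met; inactive means mean below 50% and too few replicates reaching it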;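 further: 0% = median of the neutral control wells and 100% = twice that signal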
CHT inh: inhibits the human high affinity choline transporter; AID 488975; B-score at 10 µM; CHT-expressing cells, membrane potential dye, choline response; hits give low values; actives 0.86% (n = 310,000); Q9GZV3;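 active means B-score over 3 SD under the library average, and starting fluorescence ratio not unusually high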;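 further: choline stimulus applied at its EC90 after an EC20 pre-addition; B-score computed on integrated fluorescence ratio after choline addition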
CHT PAM: allosterically activates the human high affinity choline transporter; Q9GZV3; CHT-expressing cells, membrane potential dye, choline EC20; hits give high values; LV-AA mutant CHT in HEK293 cells; B-score at 10 µM; actives 0.49% (n = 310,000);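 active means initial fluorescence not abnormally high and integrated response B-score, plate-corrected, over 3 SD above library mean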
Lipid droplet: hepatic lipid droplet formation modulation; AID 1656; inhibition, % at 6.5 µM; actives 0.4% (n = 240,000); AML12 mouse hepatocytes, oleate lipid droplets, BODIPY imaging;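 active means lipid droplet intensity inhibited by at least 50%, with more than 500 cells counted; inconclusive means wells with under 300 cells, treated as cytotoxic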
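Test system: AML12 hepatocytes (mouse); reagent: oleate loading, 100 µM; dosing: one dose, 6.5 µM compound; incubation: overnight exposure; signal: fluorescence imaging, 20x objective, two fields per well; read-out basis: % inhibition of corrected integrated BODIPY droplet signal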
HSF1 inhib: HSF1 inhibition; NIH3T3-HGL HSE-luciferase, MG132-induced, luminescence 8 h; hits give low values; activity change, negative = inhibition, % at 7.5 µM (by protocol); actives 0.77% (n = 300,000); AID 2098;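 active means more than half of replicate wells show activity change below -50%, luminescence cut by over half; inconclusive means some wells, but at most half, below -50%; inactive means no replicate well below -50%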;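 further: luciferase reports HSF-1 transcriptional activity via heat shock element; 0% = median of DMSO wells and -100% = zero luminescence signal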
PHOSPHO1 inh: PHOSPHO1 (human) inhibition | actives 1.1% (n = 290,000) | Q8TCT1 | inhibition, % at 13.3 µM | recombinant PHOSPHO1, absorbance phosphatase assay; in the data active means inhibition above about 60%
Target sequence (Q8TCT1 whole entry, looked up): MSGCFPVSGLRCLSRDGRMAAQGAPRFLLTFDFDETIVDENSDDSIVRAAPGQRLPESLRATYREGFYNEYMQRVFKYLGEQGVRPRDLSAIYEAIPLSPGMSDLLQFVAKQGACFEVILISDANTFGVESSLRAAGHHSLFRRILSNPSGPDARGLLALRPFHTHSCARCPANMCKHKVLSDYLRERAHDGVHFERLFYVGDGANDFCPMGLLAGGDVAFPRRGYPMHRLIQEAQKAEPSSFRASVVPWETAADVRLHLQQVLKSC
CHT act confirm: confirmation of human choline transporter (CHT) activators. shares compounds with CHT PAM. CHT-expressing cells, membrane potential dye fluorescence (FDSS); % of choline EC20–EC90 response window; HEK293 expressing CHT LV-AA mutant; choline added at its EC20. activation, % at 10 µM. actives 91% (n = 2,500);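 active means primary screen active, with duplicate mean activation above negative control mean plus 3 SD, cut at about 11% in these data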
HEK293 MP dye: activity in parental HEK293 cells lacking CHT; shares compounds with CHT PAM; membrane potential dye fluorescence (FDSS); measured after EC20 choline addition; ratio readout change at 10 µM, hits read low; actives 62% (n = 2,500); AID 623908;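 active means duplicate-averaged ratio beyond 3 SD from buffer wells, up or down, though filed actives are nearly all decreases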
Starred values were filed as active, the others as inactive; i = inactive; ? = inconclusive; . = no result shown.

SMILES	HSF1 activator	CHT inh	CHT PAM	Lipid droplet	HSF1 inhib	PHOSPHO1 inh	CHT act confirm	HEK293 MP dye
c1ccc(-c2cn(-c3ccccc3)c3[n+]2CCS3)cc1	18	i	6.8*	4	14	12	56*	-34*
CCC1CCCCN1C(=O)c1c[nH]c2ccc(S(=O)(=O)N(C)c3ccc(Cl)cc3)cc2c1=O (configuration not stated)	-6	i	i	7	-3	17	30*	i
Cc1cc(C)c(C#N)c(OCC(=O)c2ccc(Br)cc2)n1	18	i	i	.	12	-10	.	.
O=C(COc1ccccc1)NCC(c1ccco1)N1CCN(c2ccc(F)cc2)CC1 (configuration not stated)	11	i	i	.	2	.	13*	i
CC(C)(C)c1nnc2sc(SCC(=O)c3ccccc3)nn2c1=O	-15	i	i	-3	0	27	.	.
Cc1nnc(SCc2nc3scc(-c4ccccc4)c3c(=O)[nH]2)s1	2	i	i	9	2	25	.	.
N=C(N)SCCc1cccc(CCSC(=N)N)c1	-7	i	9*	.	-1	.	43*	-46*
CN1CCN(c2nc3c(c(=O)n(C)c(=O)n3C)n2CCSc2nc3ccccc3s2)CC1	.	i	7.4*	-17	.	32	65*	-46*
O=C(O)c1ccc(Nc2c3ccccc3nc3ccccc23)cc1	-23	i	i	-3	-13	29	.	.
CCOC(=O)c1cnc2ccc(C(=O)OC)cc2c1Nc1ccc(C(=O)O)cc1	-6	i	8.9*	26	-5	50	63*	-63*
CC(C)(Cc1ccc(O)cc1)NC(=O)CC(=O)N/N=C/c1ccc(Cl)cc1	9	i	i	.	-3	-18	.	.
CCOc1ccccc1NC(=O)NC1CCN(CC(=O)Nc2ccc3c(c2)OCCO3)CC1	5	i	i	14	-1	-10	.	.
Cc1ccc(NC(=O)c2ccc(OC(=O)COc3cccc(Cl)c3)cc2)cc1	16	i	i	5	10	-3	.	.
Cc1ccccc1C(=O)NC1CC2CCC(C1)N2Cc1ccccc1 (configuration not stated)	-14	i	i	-6	-7	40	.	.
FC(F)Sc1ccc(NC(=S)NC2CCCCC2)cc1	29	i	i	.	15	5	.	.
COc1cc(-c2nc3cccc(C)n3c2NCC2CCCO2)ccc1O (configuration not stated)	24	i	6.7*	2	31	50	36*	-40*
Cc1cc(=O)oc2cc(OCCCC[n+]3ccccc3)ccc12	-12	i	i	16	-4	25	62*	-38*
CCC(C)(C)C1CCc2nc3ccccc3c(C(=O)OC(C)C(=O)Nc3c(C)n(C)n(-c4ccccc4)c3=O)c2C1 (configuration not stated)	-4	i	11*	11	5	-14	32*	i
Cc1nc2ccccn2c1-c1ccnc(=S)[nH]1	-12	i	6.8*	-8	-9	-74	37*	-35*
CCOC(=O)CSC1=N/C(=C\c2cc(OC)c(OC)c(OC)c2)C(=O)N1C	-35	i	i	32	-15	3	.	.
Cc1cccc(N2C(=O)/C(=C/c3ccccn3)SC2=S)c1	2	i	i	2	-4	32	.	.
CC1CC(C)CN(CCCNC(=O)COc2cc(=O)n(C)c3ccccc23)C1 (configuration not stated)	0	i	i	-4	6	-48	17*	-28*
CC1(C)Cc2ccccc2C(COc2ccccc2)=N1	-14	i	i	3	-10	30	.	.
CC1CCN(c2ccc([N+](=O)[O-])cc2C(=O)N2CCOCC2)CC1	5	i	i	2	2	10	.	.
